# Dynein cargo inh – blocks dynein driven cargo transport along microtubules; 3617.4 mouse cells, GR-EGFP nuclear translocation imaging; test concentration mostly 20 µM; stimulated with dexamethasone, 1 µM; hits give low values; z-score, hits read low; 220,000 compounds, 0.47% hits; AID 1381;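 active = plate z-score of nuclear minus cytoplasmic receptor signal below a set negative limit, without overly bright fluorescence or cell loss, cut at about -3.5 in these data, passing the limit was not always enough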;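 also: z-score of nuclear minus cytoplasmic ring GR-EGFP intensity difference per well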
#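 Buffer or medium: Induction medium lacking tetracycline, stripped serum | Also added: Dexamethasone agonist, 1.0 µM final, for 30 min | Timing: 48 h induction, 1 h compound, 30 min dex at 37 °C | Detection: Formaldehyde fixation, Hoechst nuclear stain, 10x automated fluorescence imaging | Measure: Nuclear versus cytoplasmic GR-EGFP signal, averaged per well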
# Autophagy HCS – alters autophagy in cells; MEF GFP-LC3 puncta imaging; test concentration mostly 10 µM; calls only at 10 µM (by protocol); 190,000 compounds, 0.98% hits;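 active = percentage of spot-positive cells more than 3 SD above its plate mean, without a fluorescence outlier flag or 80% toxicity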;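 also: spot-positive cell cutoff set from DMSO-treated cells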
# bCat KO growth – beta-catenin-lacking colon tumor cell growth suppression; AID 818; viability, % at 10 µM; 140,000 compounds, 1.5% hits; HCT116 beta-catenin knockout viability, CellTiter-Glo, 60 h; hits give low values;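 active = viability at or under a set limit, the compound median less 4 SD, cut at about 6% in these data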;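 also: 0% = Hyamine 1622 control at 20 µM and 100% = untreated cell control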
# PTEN del growth – suppresses growth of cells with PTEN deletion | viability, % at 10 µM | HCT116 PTEN-null viability, CellTiter-Glo, 60 h; hits give low values | 140,000 compounds, 1.2% hits;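 active = viability at or below a set limit, 4 SD under the median of all tested compounds, cut at about 3.7% in these data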;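 also: PTEN knockout HCT116 line with beta catenin targeted HCT116 as companion control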
# L major viab – inhibitors of Leishmania major promastigote growth; 200,000 compounds, 9% hits; inhibition, % at 10 µM; Leishmania major promastigotes, resazurin fluorescence viability; AID 1063; in the data active = inhibition above about 50%;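 also: promastigotes grown with compound for 44 hours at 28 °C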
# * marks the source's active call; other numbers are inactive results; i = inactive; . = no result shown; + = active, no number. Sampled rows, rich in hits. Any-hit rate of the full collection: about 9.2%.
SMILES,Dynein cargo inh,Autophagy HCS,bCat KO growth,PTEN del growth,L major viab
Cc1cc(N2CCOCC2)ccc1/C=C\[N+](=O)[O-],-1.78,i,4.4*,10.0,69.6*
C/C(=N\NC(=O)Cc1c[nH]c2ccccc12)c1ccc2ccccc2c1,-0.203,i,.,.,54.6*
O=[N+]([O-])c1ccc(-c2cc(-c3ccncc3)nc3ccc4ccccc4c23)cc1,0.21,i,86.5,85.4,6.5
COC(=O)C1=C(C)NC(C)=C(C(=O)OC)C1C(=O)OCC(=O)N1c2ccccc2CC1C (centres undefined),-0.856,i,94.2,95.9,-3.5
C=C(C)Cn1c(C)cc(C)c(S(=O)(=O)c2cccc(C)c2)c1=O,-0.401,i,.,.,95.9*
COc1ccc(CC(=O)NNC(=O)CSc2ccc(C)cc2)cc1,0.397,i,.,.,-3.6
O=C(CCS(=O)(=O)c1cccs1)N1CCCC1,-0.506,i,94.8,98.2,-5.4
Cc1ccc(C(C(=O)NC2CCCC2)N(Cc2cccnc2)C(=O)c2snc(C(N)=O)c2N)o1 (centres undefined),0.575,i,99.1,87.1,-3.5
CSc1cccc(NC(=S)N(CCCN2CCCC(C)C2)Cc2cccs2)c1 (centres undefined),-0.314,i,.,.,98.7*
O=C(O)C1CC1C(=O)N1CCN(c2ccc(Cl)c(Cl)c2)CC1 (centres undefined),0.00562,i,99.3,105.4,87.8*
Cc1ccc(NC(=O)CN2CCC(NC(=O)Cc3ccccc3)CC2)c(C)c1,0.792,i,95.3,101.7,69.7*
C=CCOc1ccccc1CNc1ccccc1C,-0.464,i,77.2,89.1,-1.1
O=C(N/N=C/c1ccc2c(c1)OCO2)c1sc2cccc(Cl)c2c1Cl,0.646,i,52.9,59.0,-4.0
Cc1nn(CC(=O)N2c3ccccc3NC(=O)C2(C)C)c(C)c1[N+](=O)[O-],-0.493,i,.,.,1.0
Cc1cccc(N2CCN(c3ccc(N4C(=O)CCCC4=O)cc3[N+](=O)[O-])CC2C)c1 (centres undefined),-0.448,i,101.1,96.8,50.4*
COC(=O)c1c(NC(=O)CSc2nc3ccccc3c(=O)n2-c2ccccc2)sc(C)c1C,0.416,i,56.9,54.0,99.4*
Cc1ccc(NC(=O)c2cccc3c2-c2ccccc2C3=O)cc1C,-0.728,i,63.6,50.7,2.4
CCCCn1c(=O)[nH]c(=O)c2c1nc(-c1ccc(CC)c([N+](=O)[O-])c1)n2C,-1.25,i,.,.,84.1*
Cc1ccnc(SCC(=O)Nc2sc3c(c2C#N)CCCC3)n1,2.82,i,30.1,34.4,7.5
CCCCNC(=O)c1cc2n(n1)C(C(F)(F)F)CC(c1ccccc1)N2 (centres undefined),-0.895,i,102.7,90.7,7.7
CCOc1cccc(CNCCO)c1OCc1ccc(Cl)cc1Cl,1.47,i,63.9,56.1,16.0
O=C(Nc1cccnc1)c1ccc(-c2cc(Cl)ccc2Cl)o1,0.356,i,.,.,11.2
Cc1ccc(N/C(N)=N/c2nc(C)cc(N3CCCCC3)n2)c(C)c1,-0.315,i,.,.,100.4*
O=C(CCN1CCC(c2ccccc2)C1)c1ccc2c(c1)OCCO2 (centres undefined),-1.68,i,53.9,24.6,100.5*
OCC1(CCc2ccccc2)CCN(Cc2ccc(OC(F)F)cc2)CC1,-0.718,i,.,.,82.2*
SMILES,Dynein cargo inh,Autophagy HCS,bCat KO growth,PTEN del growth,L major viab
O=C(NCCCn1ccnc1)c1nn2c(C(F)(F)F)cc(-c3ccc(Br)cc3)nc2c1Cl,-0.295,i,22.9,46.6,100.2*
O=C(NC1CCCCC1)C(c1ccc(O)cc1)N(CC1CCCO1)C(=O)C1COc2ccccc2O1 (centres undefined),0.491,i,46.2,53.0,50.1*
CC(=O)Nc1ccc(Nc2cc(C)nc3c(-c4ccc(Cl)cc4)c(C)nn23)cc1,-0.763,i,90.1,73.7,93.3*
COc1ccc(O)c(/C=N/NC(=S)Nc2cccc(S(=O)(=O)N(C)C)c2)c1,1.67,+,6.6,6.0,99.4*
O=S(=O)(c1ccc2ccccc2c1)N1CCN(C2Cc3ccccc3C2)CC1,-0.53,i,88.9,96.7,85.9*
Cc1cc(Br)ccc1OCCCCNC(C)(C)C,0.278,i,68.4,54.0,99.6*
OC(COc1cccc(OCC(O)CN2CCOCC2)c1)CN1CCOCC1 (centres undefined),1.09,i,76.4,83.3,-2.6
COc1ccccc1N(C(=O)NCc1ccccc1)C1=NCC(C)S1 (centres undefined),-1.13,i,90.5,94.4,56.6*
CC1C(=O)C(C)(C)C(=O)OC1c1ccccc1 (centres undefined),-0.622,.,.,.,.
COCCN1CN(S(=O)(=O)c2ccc(Cl)cc2)c2nc3ccccc3nc21,-0.00345,i,72.2,68.9,77.1*
CCOC(=O)C1(CC2CC2)CCN(Cc2cn(C)c3ccccc23)CC1,1.21,i,.,.,40.4
